As usually defined, the inhibition is the share of the control response that was lost under treatment. Read a low inhibition as little suppression. By T/C is commonly meant the result in the treated group divided by that in the control group, in per cent.

The target in assay [1] is T1, Estrogen receptor (Mus musculus) (UniProt O08537+P19785). Put plainly: In vivo anti-estrogenic effect in immature mice at 5 ug. Format: functional, organism-based. Put shortly:
(§1)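 Antiuterotrophic assay in immature female NMRI mice (10–12 g; 10 per group) with estrone-stimulated uterine growth. Test compound in olive oil given sc daily for 3 consecutive days. Uteri taken 24 h after the final dose, Bouin-fixed, dried and weighed. Antiestrogenic effect measured as inhibition of the estrone-driven uterine growth.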

Assay [2] concerns Mus musculus. Put plainly: (§2) In vivo inhibition of hormone-dependent MXT mammary tumor in mice. Format: functional. Put shortly:
(§3)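 MXT tumor pieces (~2 mm3) implanted sc into female 8-week-old BDF1 mice, randomized into groups of 10. From day 1 after transplant, compound in olive oil given sc 3 times weekly (equimolar doses) for 6 weeks. Tumors excised and weighed. T/C % = treated/solvent-control tumor weight × 100 (mean of 10); uterus T/C also recorded.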

For assay [3], the target named is T1, Estrogen receptor (Mus musculus). Nature of the assay: […] estrogenic effect in immature mice at 500 ug. Format: functional. In outline:
(§4)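 Uterotrophic assay in immature female NMRI mice (10–12 g at start; 10 per group). Test compound in olive oil given sc daily for three consecutive days. Uteri removed 24 h after the last injection, fixed in Bouin's solution, dried and weighed. Estrogenic effect read as stimulation of uterine growth.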

The subject of assay [4] is Mus musculus. Described as §2. Format: functional. In outline: as §3
The source holds these as a separate data set.

The target in assay [5] is T1, Estrogen receptor (Mus musculus). Put plainly: In vivo anti-estrogenic effect in immature mice at 100 ug. Format: functional, organism-based. Put shortly: as §1
Assay [6] has the same target. Put plainly: In vivo anti-estrogenic effect in immature mice at 0.5 ug. Format: functional, organism-based. In outline:
as §1

Assay [7] has the same target. Put plainly: […] estrogenic effect in immature mice at 1 ug. Format: functional. Put shortly: as §4

T1 sequence (O08537 whole entry, looked up): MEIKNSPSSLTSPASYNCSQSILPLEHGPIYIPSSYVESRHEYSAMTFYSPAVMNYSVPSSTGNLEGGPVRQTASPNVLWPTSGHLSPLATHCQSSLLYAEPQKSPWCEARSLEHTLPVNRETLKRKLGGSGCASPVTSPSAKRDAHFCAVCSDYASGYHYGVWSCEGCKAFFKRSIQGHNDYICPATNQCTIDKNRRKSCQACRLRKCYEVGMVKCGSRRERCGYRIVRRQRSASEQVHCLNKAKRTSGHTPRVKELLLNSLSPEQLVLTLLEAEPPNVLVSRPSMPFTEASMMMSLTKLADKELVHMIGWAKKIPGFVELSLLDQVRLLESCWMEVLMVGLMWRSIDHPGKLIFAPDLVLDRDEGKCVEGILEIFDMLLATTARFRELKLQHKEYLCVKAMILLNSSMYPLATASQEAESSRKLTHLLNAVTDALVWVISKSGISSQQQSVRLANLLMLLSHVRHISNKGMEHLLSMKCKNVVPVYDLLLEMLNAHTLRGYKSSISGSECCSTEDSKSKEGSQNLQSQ
T1 sequence (P19785 whole entry, looked up): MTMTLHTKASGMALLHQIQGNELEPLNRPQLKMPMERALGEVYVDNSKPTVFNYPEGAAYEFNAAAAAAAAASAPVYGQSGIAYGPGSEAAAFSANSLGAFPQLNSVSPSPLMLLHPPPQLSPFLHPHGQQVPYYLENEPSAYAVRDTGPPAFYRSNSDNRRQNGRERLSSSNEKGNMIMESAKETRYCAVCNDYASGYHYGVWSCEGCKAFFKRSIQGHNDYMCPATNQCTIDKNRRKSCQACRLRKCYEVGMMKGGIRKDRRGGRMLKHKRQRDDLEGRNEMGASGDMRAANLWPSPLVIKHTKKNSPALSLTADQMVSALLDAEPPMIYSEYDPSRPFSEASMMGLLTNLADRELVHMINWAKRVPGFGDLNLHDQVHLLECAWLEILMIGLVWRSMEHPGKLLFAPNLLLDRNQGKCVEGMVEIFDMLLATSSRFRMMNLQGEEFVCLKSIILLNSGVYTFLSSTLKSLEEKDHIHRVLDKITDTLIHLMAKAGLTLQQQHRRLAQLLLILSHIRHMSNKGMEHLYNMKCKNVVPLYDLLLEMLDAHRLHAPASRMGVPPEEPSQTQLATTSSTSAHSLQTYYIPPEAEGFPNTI

As for `CC/C(=C(\c1ccccc1)c1cccc(OC(C)=O)c1)c1ccc(OC(C)=O)c(OC(C)=O)c1`, in assay [1], the inhibition was 53%. In addition, the T/C in assay [2] turned out to be 30%; in assay [4], 87%. Also, the estrogenic effect in assay [3] is 63%.

For the molecule `CCC(=C(c1ccc(OC(C)=O)cc1)c1ccc(OC(C)=O)c(OC(C)=O)c1)c1ccccc1`, the inhibition in assay [5] came to 61%.

As for `CC/C(=C(\c1ccccc1)c1ccc(OCCN(C)C)cc1)c1ccccc1` [TAMOXIFEN], the T/C in assay [2] was found to be 10%; in assay [4] it was 92%.

Regarding `CC/C(=C(\c1ccccc1)c1ccc(OC(C)=O)c(OC(C)=O)c1)c1ccc(OC(C)=O)c(OC(C)=O)c1`, the T/C in assay [2] is on record as 75%; in assay [4], 90%. In addition, the estrogenic effect in assay [3] was determined as 77%.

Take `CC/C(=C(/c1ccccc1)c1ccc(OC(C)=O)cc1)c1ccc(OC(C)=O)c(OC(C)=O)c1`: the T/C is given as 2% in assay [2] and 183% in assay [4].

Consider `CC/C(=C(/c1ccccc1)c1ccc(OC(C)=O)c(OC(C)=O)c1)c1ccc(OC(C)=O)cc1`, for which the T/C in assay [2] was 22%; in assay [4], 113%.

Regarding `CC/C(=C(\c1ccccc1)c1ccc(OC(C)=O)c(OC(C)=O)c1)c1cccc(OC(C)=O)c1`, the T/C worked out at 82% in assay [2] and 115% in assay [4].

As for `CC/C(=C(\c1ccccc1)c1ccc(OC(C)=O)c(OC(C)=O)c1)c1ccc(OC(C)=O)cc1`, the figures for the T/C in assay [2] and in assay [4] were 40% and 113%, respectively.

For `CC/C(=C(/c1ccccc1)c1cccc(OC(C)=O)c1)c1ccc(OC(C)=O)c(OC(C)=O)c1`, the T/C in assay [2] was 2%; in assay [4], 123%. In assay [3], this molecule returned an estrogenic effect of 61%.

With `CC/C(=C(\c1ccccc1)c1ccc(OC(C)=O)cc1)c1ccc(OC(C)=O)c(OC(C)=O)c1`, the T/C in assay [2] came out at 1%; in assay [4], 195%.

On to `CC/C(=C(\c1ccccc1)c1ccc(OC(C)=O)c(OC(C)=O)c1)c1ccccc1`, for which the T/C was 19% in assay [2] and 107% in assay [4]. In assay [3], this molecule yielded an estrogenic effect of 77%.

With `CC/C(=C(/c1ccc(OC(C)=O)cc1)c1ccc(OC(C)=O)c(OC(C)=O)c1)c1ccccc1`, the T/C in assay [2] turned out to be 44%; in assay [4] it was 99%. In assay [6], this molecule registered an inhibition of 0%.

As to `CCC(=C(c1ccccc1)c1ccccc1)c1ccc(OC(C)=O)c(OC(C)=O)c1`, the values for the T/C in assay [2] and in assay [4] were 9% and 115%, respectively. The molecule further yielded an inhibition in assay [7] of 18%.

In the case of `CC/C(=C(/c1ccccc1)c1ccc(OC(C)=O)c(OC(C)=O)c1)c1ccc(OC(C)=O)c(OC(C)=O)c1`, the T/C in assay [2] came to 84%; in assay [4] it was 99%. Also, the estrogenic effect in assay [3] is 67%.

Regarding `CC/C(=C(/c1ccccc1)c1ccc(OC(C)=O)c(OC(C)=O)c1)c1ccccc1`, the figures for the T/C in assay [2] and in assay [4] were 17% and 106%, respectively. For the same molecule, in assay [3], the estrogenic effect was found to be 66%.

Regarding `CC/C(=C(/c1ccccc1)c1ccc(OC(C)=O)c(OC(C)=O)c1)c1cccc(OC(C)=O)c1`, the values for the T/C in assay [2] and in assay [4] were 35% and 103%, respectively.

`CCC(=C(c1ccc(OC(C)=O)c(OC(C)=O)c1)c1ccc(OC(C)=O)c(OC(C)=O)c1)c1ccccc1`: the T/C in assay [2] was found to be 134%; in assay [4], 107%. Also, the inhibition in assay [5] is 54%. This molecule also showed an estrogenic effect in assay [3] of 13%.

With `CC/C(=C(\c1ccc(OC(C)=O)cc1)c1ccc(OC(C)=O)c(OC(C)=O)c1)c1ccccc1`, the values for the T/C in assay [2] and in assay [4] were 23% and 125%, respectively. For the same molecule, the inhibition in assay [6] stood at 38%.

The values above are taken from ChEMBL document CHEMBL1123328, “Catechol estrogens of the 1,1,2-triphenylbut-1-ene type: relationship between structure, estradiol receptor affinity, estrogenic and antiestrogenic properties, and mammary tumor inhibiting activities” (1986).
